Source: BindingDB's records for doi:10.1021/jm960868t (Organix, 1997)

Target: Sodium-dependent dopamine transporter (Macaca fascicularis, UniProt Q9GJT6)
Assay: Inhibition of [3H]WIN-35428 binding to dopamine transporter using of Cynomolgus monkey caudate-putamen
Outline: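 Caudate-putamen membranes (washed in 50 mM Tris-HCl pH 7.4, 3800g spins) incubated at 4 mg original wet tissue/mL with 0.3 nM [3H]WIN35,428 and 7–14 competitor concentrations in 50 mM Tris-HCl/100 mM NaCl pH 7.4, 2 h at 0–4 °C. Filtered on BSA-soaked GF/B filters, scintillation counting. Nonspecific binding defined with 30 μM (–)-cocaine. IC50 computed by EBDA; independent experiments in triplicate.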

Chain of Sodium-dependent dopamine transporter (Q9GJT6 whole entry): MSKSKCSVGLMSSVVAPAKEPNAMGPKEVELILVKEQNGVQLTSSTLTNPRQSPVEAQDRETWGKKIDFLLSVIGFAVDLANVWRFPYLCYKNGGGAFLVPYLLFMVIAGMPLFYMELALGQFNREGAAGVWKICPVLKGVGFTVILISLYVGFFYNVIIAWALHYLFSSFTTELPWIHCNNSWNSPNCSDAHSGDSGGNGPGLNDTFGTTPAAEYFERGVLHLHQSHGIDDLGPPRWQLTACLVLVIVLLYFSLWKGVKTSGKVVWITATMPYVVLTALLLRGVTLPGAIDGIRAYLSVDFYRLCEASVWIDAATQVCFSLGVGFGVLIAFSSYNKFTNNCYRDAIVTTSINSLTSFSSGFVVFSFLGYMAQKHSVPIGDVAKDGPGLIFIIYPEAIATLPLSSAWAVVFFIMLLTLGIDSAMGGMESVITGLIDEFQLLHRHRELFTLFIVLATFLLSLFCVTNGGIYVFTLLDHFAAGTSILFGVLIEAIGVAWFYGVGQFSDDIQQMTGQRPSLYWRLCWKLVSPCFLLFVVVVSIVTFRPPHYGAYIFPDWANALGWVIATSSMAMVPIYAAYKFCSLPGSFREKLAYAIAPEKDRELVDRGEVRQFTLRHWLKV

Compound | IC50
COC(=O)[C@@H]1C2CCC(C[C@@H]1OC(c1ccc(F)cc1)c1ccc(F)cc1)N2CCCN1CC[S][Re]2(=[O])[S]CC[N]2C(=O)C1 (some centres not stated) | 343 nM
COC(=O)C1C(c2ccc(Cl)c(Cl)c2)CC2CCC1N2CCC[N+]12CC[S][Re]13(=[O])[S]CC[N]3C(=O)C2 (stereo not drawn) [[N-[2-[(3'-N'-Propyl-3''beta-(3,4-dichlorophenyl)tropane-2''beta-carboxylic acid methyl ester)(2-mercaptoethyl)amino]acetyl]-2-aminoethanethiolato]rhenium(V) oxide] | 37.2 nM
